Reference: ChEMBL document CHEMBL4145465, “Design, synthesis and biological evaluation of novel ring-opened cromakalim analogues with relaxant effects on vascular and respiratory smooth muscles and as stimulators of elastin synthesis” (Eur J Med Chem, 2018)
Active and inactive are the calls of the source. No cut-off for these calls is given here.

What was measured:
Thoracic aorta [1] = assay: Vasorelaxing activity in Wistar rat endothelium-denuded thoracic aorta ring assessed as reduction in 30 mM KCl-induced contraction after 15 mins in presence of 10 uM glibenclamide; type: functional, tissue-based; conditions: 0.25 h, in the assay text read “endothelium-intact” for “endothelium-denuded”
In short: (§1)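 Female Wistar rat aortic rings were contracted with 30 mM KCl while continuously bathed in 1 or 10 µM glibenclamide. Compound in DMSO was added cumulatively up to 300 µM, each step held ≥15 min to a plateau. EC50 was derived by non-linear regression and compared with the EC50 obtained without glibenclamide.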

Thoracic aorta [2] = assay: Vasorelaxing activity in Wistar rat endothelium-denuded thoracic aorta ring assessed as reduction in 80 mM KCl-induced contraction after 15 mins; type: functional, tissue-based; conditions: 0.25 h, in the assay text read “endothelium-intact” for “endothelium-denuded”
In short: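 Female Wistar rat aortic rings were depolarized with an 80 mM KCl solution (NaCl 43.6 mM). Once the plateau was reached, compound in DMSO was added cumulatively up to 300 µM. EC50 was obtained by non-linear regression of concentration-response curves.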

Trachea/thoracic aorta = assay: Ratio of EC50 for Wistar rat trachea tonus to EC50 for Wistar rat endothelium-denuded thoracic aorta ring; type: functional; conditions: in the assay text read “endothelium-intact” for “endothelium-denuded”
In short: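 Ratio of trachea EC50 to aorta EC50, both measured against 30 mM KCl contraction in female Wistar rat rings, with cumulative compound addition in DMSO and EC50 from non-linear regression.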

Thoracic aorta [3] = assay: Vasorelaxing activity in Wistar rat endothelium-denuded thoracic aorta ring assessed as reduction in 30 mM KCl-induced contraction after 15 mins in presence of 1 uM glibenclamide; type: functional, tissue-based; conditions: 0.25 h, in the assay text read “endothelium-intact” for “endothelium-denuded”; in short: as §1
Trachea [4] = assay: Tracheorelaxant activity in Wistar rat trachea tonus assessed as reduction in 30 mM KCl-induced contraction after 15 mins; type: functional, tissue-based; conditions: 0.25 h
In short: (§2)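 Trachea rings (3-4 mm) from female Wistar rats were held in a 10 ml organ bath under the same conditions as the aorta and contracted with 30 mM KCl. Compound in DMSO was added cumulatively. EC50 was derived by non-linear regression; Emax is % relaxation at 100 µM.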

Thoracic aorta [5] = assay: Vasorelaxing activity in Wistar rat endothelium-intact thoracic aorta ring assessed as reduction in 30 mM KCl-induced contraction after 15 mins; conditions: 0.25 h
Trachea [6] = assay: Tracheorelaxant activity in Wistar rat trachea tonus assessed as reduction in 30 mM KCl-induced contraction at 100 uM after 15 mins relative to control; type: functional; conditions: 0.25 h; in short: as §2
VSMC [7] = assay: Induction of elastin synthesis in rat VSMC at 50 uM after 48 hrs by ELISA relative to control; type: functional
In short: (§3)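 Rat aortic VSMCs (collagenase/elastase digestion of intima-media, grown in DMEM 20% FBS on gelatin) serum-starved overnight in 1% FBS-DMEM, seeded 25000 cells/well, then exposed 48 h to compound in DMSO (<1% final); DMSO-only negative control, diazoxide reference. Fixed cells immunostained for elastin with HRP secondary, TMB substrate, absorbance 450 nm; 5-7 wells per concentration.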

Thoracic aorta [8] = assay: Vasorelaxing activity in Wistar rat endothelium-intact thoracic aorta ring assessed as reduction in 30 mM KCl-induced contraction at 300 uM after 15 mins relative to DMSO; conditions: 0.25 h
VSMC [9] = assay: Induction of elastin synthesis in rat VSMC at 20 uM after 48 hrs by ELISA; type: functional, cell-based; in short: as §3
[10] = Ionozation constant, pKa of the compound at pH 3 to 12 at 25 degC by UV/VIS spectrophotometric method; type: physicochemical

Structure (SMILES)	EC50 (Thoracic aorta [1]) [µM]	EC50 (Thoracic aorta [2]) [µM]	EC50 (Thoracic aorta [3]) [µM]	EC50 (Trachea [4]) [µM]	EC50 (Thoracic aorta [5]) [µM]	pKa [10]	Ratio EC50 (Trachea/thoracic aorta)	Emax (Trachea [6]) [%]	Activity (VSMC [7])	Emax (Thoracic aorta [8]) [%]	Activity (VSMC [9])
COc1ccc(CCN(C)CCCC(C#N)(c2ccc(OC)c(OC)c2)C(C)C)cc1OC (centres undefined) [VERAPAMIL]	0.07	0.05	0.07	0.89	0.06	–	28.7	–	–	–	–
CC1(C)Oc2ccc(C#N)cc2[C@H](N2CCCC2=O)[C@H]1O [(-)-CROMAKALIM]	87.2	191	3.4	124	0.13	–	956.9	70.1	–	–	–

Further lines, with some results ahead:

EC50 (Thoracic aorta [1]) [µM]	EC50 (Thoracic aorta [2]) [µM]	EC50 (Thoracic aorta [3]) [µM]	EC50 (Trachea [4]) [µM]	EC50 (Thoracic aorta [5]) [µM]	pKa [10]	Structure (SMILES)	Ratio EC50 (Trachea/thoracic aorta)	Emax (Trachea [6]) [%]	Activity (VSMC [7])	Emax (Thoracic aorta [8]) [%]	Activity (VSMC [9])
69.3	60.9	90.5	30.4	65.3	–	Cc1ccc(OCc2ccccc2)c(C(C)NC(=O)NS(=O)(=O)c2ccc(Cl)cc2)c1 (racemic)	0.5	172	inactive	126	inactive
54.6	61.6	78.4	30.8	57.5	5.31	CC(NC(=O)NS(=O)(=O)c1ccc(Cl)cc1)c1cc(Br)ccc1OCc1ccccc1 (racemic)	0.5	161	Active	95.1	inactive
8.6	5.3	6.7	1.7	7.2	–	COc1ccc(Cl)cc1C(C)NC(=O)N(C)S(=O)(=O)c1ccccc1 (racemic)	0.2	154	Active	103	Active
